In ChEMBL document CHEMBL1142319, “New antitumor imidazo[2,1-b]thiazole guanylhydrazones and analogues” (2008):
Calls of active or inactive are those of the source. No cut-off for these calls is given here.

Tests used:
HL-60 [1] = test: Effect on cell growth in human HL60 cells assessed as cell number per mL at 2 uM; format: functional; parameters: scale not given here
Outline: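 HL-60 cells in RPMI 1640 with 10% FBS and 2 mM glutamine, 37 °C, 5% CO2, doubling time about 24 h. Exposed 24 h to 2 µM compound diluted from DMSO into medium. Cells per mL counted with a Coulter counter.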

HL-60 [2] = test: Induction of cell death in human HL60 cells at 2 uM by propidium iodide staining method; format: functional
Outline: (§1)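 HL-60 cells in RPMI 1640 with 10% FBS and 2 mM glutamine at 37 °C, 5% CO2, exposed for 24 h to compound diluted in medium from DMSO. Cells were counterstained with propidium iodide (5 µg/mL) for plasma membrane integrity and analysed by flow cytometry. The readout is the percentage of PI-positive cells.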

Cancer cell lines [3] = test: Inhibition of human colon cancer cells; format: functional; settings: for TGI: read-out: pTGI (converted)
Outline: (§2)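 NCI 60-cell-line panel, with results grouped by tissue subpanel. Compounds dissolved in DMSO and tested at five 10-fold dilutions, top concentration 10^-4 M. Values given as -log molar concentration for 50% growth inhibition (pGI50), total growth inhibition (pTGI) and 50% cell kill (pLC50), with subpanel means calculated.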

Leukemia cell = test: Inhibition of human leukemia cells; format: functional; settings: for TGI: read-out: pTGI (converted); outline: as §2
Cancer cell lines [4] = test: Inhibition of human non-small cell lung cancer cells; format: functional; settings: for TGI: read-out: pTGI (converted); outline: as §2
Cancer cell lines [5] = test: Inhibition of human CNS cancer cells; format: functional; settings: for TGI: read-out: pTGI (converted); outline: as §2
Melanoma cell = test: Inhibition of human melanoma cells; format: functional; settings: for TGI: read-out: pTGI (converted); outline: as §2
Cancer cell lines [6] = test: Inhibition of human ovarian cancer cells; format: functional; settings: for TGI: read-out: pTGI (converted); outline: as §2
Cancer cell lines [7] = test: Inhibition of human renal cancer cells; format: functional; settings: for TGI: read-out: pTGI (converted); outline: as §2
Cancer cell lines [8] = test: Inhibition of human prostate cancer cells; format: functional; settings: for TGI: read-out: pTGI (converted); outline: as §2
Cancer cell lines [9] = test: Inhibition of human breast cancer cells; format: functional; settings: for TGI: read-out: pTGI (converted); outline: as §2
HL-60 [10] = test: Cell cycle arrest in human HL60 cells assessed as accumulation at G0/G1 phase at 2 uM; format: functional
Outline: (§3)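 HL-60 cells kept in RPMI 1640 with 10% FBS and 2 mM glutamine at 37 °C, 5% CO2. Treated 24 h at 2 µM from DMSO stock diluted in medium. Cells fixed in cold 70% ethanol and stained with propidium iodide 50 µg/mL plus RNAase 10 µg/mL for 30 min. DNA profiles read by flow cytometry on ≥10 000 cells, and phase percentages calculated.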

HL-60 [11] = test: Cell cycle arrest in human HL60 cells assessed as accumulation at S phase at 2 uM; format: functional; outline: as §3
HL-60 [12] = test: Cell cycle arrest in human HL60 cells assessed as accumulation at G2/M phase at 2 uM; format: functional; outline: as §3
[13] = target: T1, S-adenosylmethionine decarboxylase proenzyme (Homo sapiens) (UniProt P17707); test: Inhibition of human S-adenosyl methionine decarboxylase in HL60 cells at 1 to 100 uM; format: cell-based; settings: HL-60
T1 sequence (whole entry): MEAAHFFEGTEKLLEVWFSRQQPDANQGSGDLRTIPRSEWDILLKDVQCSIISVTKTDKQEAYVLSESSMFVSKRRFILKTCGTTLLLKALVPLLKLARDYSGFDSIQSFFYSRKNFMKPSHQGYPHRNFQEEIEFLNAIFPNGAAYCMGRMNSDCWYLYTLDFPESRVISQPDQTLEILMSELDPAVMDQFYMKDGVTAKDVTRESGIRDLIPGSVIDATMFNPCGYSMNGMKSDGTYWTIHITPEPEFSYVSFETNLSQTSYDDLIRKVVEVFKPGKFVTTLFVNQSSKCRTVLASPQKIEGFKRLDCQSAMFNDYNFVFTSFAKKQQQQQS

HL-60 [14] = test: Induction of apoptosis in human HL60 cells assessed as caspase activity after 4 hrs; format: functional, cell-based
Outline: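 HL-60 cells treated 4 h across a range of concentrations. DEVD-cleaving caspase (DEVDase) activity measured fluorimetrically in cell extracts. One typical experiment shown, repeated at least twice.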

HL-60 [15] = test: Induction of cell death in human HL60 cells assessed as LDH release at 5 uM after 24 hrs; format: functional, cell-based
Outline: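 HL-60 cells exposed 24 h to 5 µM. Medium aliquots collected and LDH activity determined spectrophotometrically from NADH at 340 nm. One typical experiment shown, repeated at least twice.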

HL-60 [16] = test: Induction of apoptosis in human HL60 cells assessed as chromatin condensation at 5 uM after 3 hrs; format: functional, cell-based
Outline: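 HL-60 cells on glass coverslips treated 3 h with 5 µM. Cells fixed in 4% paraformaldehyde in PBS and stained with Hoechst 0.1 µg/mL. Nuclear morphology (chromatin condensation, apoptotic bodies) scored by fluorescence microscopy. Experiment repeated at least twice.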

HL-60 [17] = test: Disruption of mitochondrial membrane potential in human HL60 cells at 5 uM after 1 hr; format: functional, cell-based
Outline: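 HL-60 cells exposed to 5 µM for 1 h, then loaded with 40 nM DiOC6 for 40 min at 1 × 10⁶ cells/mL, 37 °C, in the dark. Mitochondrial membrane potential read by flow cytometry. Mean ± SEM of triplicate determinations.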

HL-60 [18] = test: Increase in peroxide formation in human HL60 cells at 5 uM after 3 hrs; format: functional, cell-based
Outline: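 Intracellular peroxides measured in HL-60 cells after 3 h at 5 µM. Cells incubated with 5 µM DCF-DA for 30 min at 37 °C, then read by flow cytometry. Mean ± SEM of triplicates.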

HL-60 [19] = test: Effect on energy metabolism assessed as increase in AMP/ATP ratio in human HL60 cells at 5 uM after 3 hrs; format: functional, cell-based
Outline: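 HL-60 cells treated 3 h with 5 µM. Adenine nucleotide levels measured and the AMP/ATP ratio calculated from them. Mean ± SEM of triplicate determinations.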

HL-60 [20] = test: Effect on cell growth in human HL60 cells assessed as cell number per mL at 10 uM; format: functional
Outline: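 HL-60 cells grown in RPMI 1640 with 10% FBS and 2 mM glutamine at 37 °C, 5% CO2 (doubling time about 24 h). Compound was taken from a DMSO stock, diluted in medium and applied for 24 h. Growth was assessed by Coulter cell counting, reported as cells/mL.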

HL-60 [21] = test: Induction of cell death in human HL60 cells at 10 uM by propidium iodide staining method; format: functional; outline: as §1
HL-60 [22] = test: Cell cycle arrest in human HL60 cells assessed as accumulation at G0/G1 phase at 10 uM; format: functional
Outline: (§4)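 HL-60 cells growing exponentially in RPMI 1640 with 10% FBS and 2 mM glutamine at 37 °C under 5% CO2. Compound was dissolved in DMSO, diluted in medium and applied for 24 h. Cells were fixed in cold 70% ethanol and stained with 50 µg/mL propidium iodide plus 10 µg/mL RNase for 30 min. DNA content was read by flow cytometry (≥10,000 cells) and the percentage of cells in each phase calculated.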

HL-60 [23] = test: Cell cycle arrest in human HL60 cells assessed as accumulation at S phase at 10 uM; format: functional; outline: as §4
HL-60 [24] = test: Cell cycle arrest in human HL60 cells assessed as accumulation at G2/M phase at 10 uM; format: functional; outline: as §4

SMILES | Activity (HL-60 [1]) | Activity (HL-60 [2]) [%] | GI50 (Cancer cell lines [3]) [µM] | TGI (Cancer cell lines [3]) [µM] | GI50 (Leukemia cell) [µM] | GI50 (Cancer cell lines [4]) [µM] | TGI (Cancer cell lines [4]) [µM] | GI50 (Cancer cell lines [5]) [µM] | TGI (Cancer cell lines [5]) [µM] | GI50 (Melanoma cell) [µM] | TGI (Melanoma cell) [µM] | GI50 (Cancer cell lines [6]) [µM] | TGI (Cancer cell lines [6]) [µM] | GI50 (Cancer cell lines [7]) [µM] | TGI (Cancer cell lines [7]) [µM] | GI50 (Cancer cell lines [8]) [µM] | TGI (Cancer cell lines [8]) [µM] | GI50 (Cancer cell lines [9]) [µM] | TGI (Cancer cell lines [9]) [µM] | Activity (HL-60 [10]) [%] | other results
Cc1cn2c(/C=N/NC(=N)N)c(-c3cc(Cl)sc3Cl)nc2s1 | 750 | 7.4 | 1.02 | 3.98 | 0.891 | 1.1 | 3.63 | 1.12 | 4.37 | 1.05 | 3.09 | 1.02 | 2.34 | 1.23 | 3.02 | 0.794 | 1.48 | 1.23 | 2.63 | 35.3 | TGI (Leukemia cell): 1.78 µM; Activity (HL-60 [11]): 50%; Activity (HL-60 [12]): 14.7%
Cc1nn2c(/C=N/NC(=N)N)c(-c3ccc(Cl)c([N+](=O)[O-])c3)nc2s1 | 410 | 31 | 0.646 | 2.82 | 0.575 | 3.31 | 11.5 | 1.23 | 9.77 | 1.45 | 2.95 | 1.48 | 4.27 | 1.23 | 3.63 | 1.1 | 2.63 | 1.02 | 6.92 | 29.9 | Activity [13]: Active; Activity (HL-60 [14]): Dose-dependent effect; Activity (HL-60 [15]): Active; Activity (HL-60 [16]): Active; Activity (HL-60 [17]): Active; Activity (HL-60 [18]): Active; Activity (HL-60 [19]): Active; TGI (Leukemia cell): 3.63 µM; Activity (HL-60 [11]): 53.6%; Activity (HL-60 [12]): 16.5%
Cc1cn2c(/C=N/NC(=N)NN)c(-c3ccc(Cl)c([N+](=O)[O-])c3)nc2s1 | 760 | 7.8 | 0.955 | 2.09 | 6.31 | 2.4 | 9.77 | 1.12 | 2.95 | 1.82 | 4.57 | 1.29 | 3.72 | 3.24 | 8.51 | 3.39 | 9.55 | 1.55 | 5.37 | 35 | Activity (HL-60 [11]): 51.9%; Activity (HL-60 [12]): 13.1%
COc1cc([N+](=O)[O-])c(OC)cc1-c1nc2sc(Cl)cn2c1/C=N\NC1=NCCN1 | 485 | 22 | 0.501 | 2.95 | 2.63 | 0.933 | 4.79 | 0.646 | 2.09 | 1.26 | 3.89 | 0.741 | 1.86 | 1.35 | 3.39 | 0.759 | 1.15 | 1.82 | 42.7 | 33.1 | Activity [13]: Active; Activity (HL-60 [14]): Dose-dependent effect; Activity (HL-60 [15]): Active; Activity (HL-60 [16]): Active; Activity (HL-60 [17]): Active; Activity (HL-60 [18]): Active; Activity (HL-60 [19]): Active; Activity (HL-60 [11]): 51.9%; Activity (HL-60 [12]): 15.1%
Cc1cn2c(/C=N/NC3=NCCN3)c(-c3ccc(Cl)c([N+](=O)[O-])c3)nc2s1 | 780 | 11.9 | 1.2 | 10 | 0.676 | 1.55 | 6.03 | 1.07 | 4.27 | 0.977 | 2.4 | 1.41 | 3.39 | 1.45 | 3.72 | 1.15 | 2.95 | 1.82 | 7.59 | 31.3 | TGI (Leukemia cell): 6.17 µM; Activity (HL-60 [11]): 53.7%; Activity (HL-60 [12]): 15%
CC(/C=N/NC(=N)N)=N\NC(=N)N [MITOGUAZONE] | – | – | 12.6 | 501 | 7.94 | 25.1 | 316 | 20 | 251 | 39.8 | 316 | 15.8 | 316 | 20 | 501 | 100 | 1580 | 15.8 | 316 | – | Activity (HL-60 [20]): 702; Activity (HL-60 [21]): 5.2%; TGI (Leukemia cell): 631 µM; Activity (HL-60 [22]): 43.6%; Activity (HL-60 [23]): 40.9%; Activity (HL-60 [24]): 15.5%
